The nature of test [1]: Inhibitory concentration for lipogenesis induced by retinoic acid receptor alpha in C3H10T1/2 clone 8 fibroblast cells.
Test [2] in a line: Effective concentration for lipogenesis induced by retinoid X receptor alpha in C3H10T1/2 clone 8 fibroblast cells; Partial agonist.
Test [3] can be described thus: Effective concentration for retinoic acid receptor alpha induced lipogenesis in C3H10T1/2 clone 8 fibroblast cells.
The nature of test [4]: Effective concentration for lipogenesis induced by retinoid X receptor alpha in C3H10T1/2 clone 8 fibroblast cells.
For test [5], the target named is T1, Retinoic acid receptor RXR-alpha (Homo sapiens, UniProt P19793).
T1 sequence (P19793 whole entry): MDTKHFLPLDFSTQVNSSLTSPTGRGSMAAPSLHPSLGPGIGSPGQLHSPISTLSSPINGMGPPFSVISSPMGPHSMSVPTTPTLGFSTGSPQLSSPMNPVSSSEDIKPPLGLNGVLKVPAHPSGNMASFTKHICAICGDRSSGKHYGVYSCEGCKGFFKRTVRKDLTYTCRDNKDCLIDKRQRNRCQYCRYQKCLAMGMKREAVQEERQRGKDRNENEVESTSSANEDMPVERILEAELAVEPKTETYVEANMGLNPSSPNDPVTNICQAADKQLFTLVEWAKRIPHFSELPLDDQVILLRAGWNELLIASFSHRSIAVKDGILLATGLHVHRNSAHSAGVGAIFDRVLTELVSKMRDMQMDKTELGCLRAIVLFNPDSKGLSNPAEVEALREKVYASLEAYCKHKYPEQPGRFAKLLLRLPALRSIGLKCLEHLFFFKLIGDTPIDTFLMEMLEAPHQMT
Nature of the test: Effective concentration for lipogenesis induced by retinoid X receptor alpha in C3H10T1/2 clone 8 fibroblast cells. A digest of the protocol:
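Lipogenesis measured in C3H10T1/2 clone 8 fibroblasts as triglyceride accumulation, used as a surrogate marker of RXR activity.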

For the molecule `CCCOc1cc2c(cc1C1CCCc3oc(/C=C/C(=O)O)cc31)C(C)(C)CCC2(C)C` (stereo unspecified) [(E)-3-[4-(5,5,8,8-Tetramethyl-3-propoxy-5,6,7,8-tetrahydro-naphthalen-2-yl)-4,5,6,7-tetrahydro-benzofuran-2-yl]-acrylic acid], the IC50 (commonly the concentration that gives 50% inhibition) in test [1] is more than 1 µM. Further, in test [2], a half-maximal effect (EC50) was put at 0.04 µM.

`CC1(C)CCC(C)(C)c2cc(Cc3coc(/C=C/C(=O)O)c3)ccc21` [(E)-3-[4-(5,5,8,8-Tetramethyl-5,6,7,8-tetrahydro-naphthalen-2-ylmethyl)-furan-2-yl]-acrylic acid]: the EC50 (as a rule, the midpoint of the concentration-response curve) in test [3] is 0.057 µM.

As to `CC1(C)CCC(C)(C)c2cc(C3CCCc4sc(/C=C/C(=O)O)cc43)ccc21` (stereo unspecified) [(E)-3-[4-(5,5,8,8-Tetramethyl-5,6,7,8-tetrahydro-naphthalen-2-yl)-4,5,6,7-tetrahydro-benzo[b]thiophen-2-yl]-acrylic acid], the EC50 in test [4] was determined as 0.072 µM.

`Cc1oc(/C=C/C(=O)O)cc1Cc1ccc2c(c1)C(C)(C)CCC2(C)C` [(E)-3-[5-Methyl-4-(5,5,8,8-tetramethyl-5,6,7,8-tetrahydro-naphthalen-2-ylmethyl)-furan-2-yl]-acrylic acid]: the EC50 in test [3] was more than 1 µM; in test [4], 1 µM.

For `Cc1cc2c(cc1C1CCCc3oc(/C=C/C(=O)O)cc31)C(C)(C)CCC2(C)C` (stereo unspecified) [(E)-3-[4-(3,5,5,8,8-Pentamethyl-5,6,7,8-tetrahydro-naphthalen-2-yl)-4,5,6,7-tetrahydro-benzofuran-2-yl]-acrylic acid], in test [4], the EC50 came out at 3 µM.

In test [4], `CC1(C)CCC(C)(C)c2cc(C3CCCc4oc(C=C5SC(O)=NC5=O)cc43)ccc21` (stereo unspecified) [5-[1-[4-(5,5,8,8-Tetramethyl-5,6,7,8-tetrahydro-naphthalen-2-yl)-4,5,6,7-tetrahydro-benzofuran-2-yl]-meth-(E)-ylidene]-thiazolidine-2,4-dione] displayed an EC50 of 0.005 µM.

Turning to `CN1Cc2oc(/C=C/C(=O)O)cc2C(c2ccc3c(c2)C(C)(C)CCC3(C)C)C1` (stereo unspecified), the results for the EC50 in test [3] and in test [4] were more than 10 µM and 0.022 µM, respectively.

`C/C(=C\C(=O)O)c1cc2c(o1)CCCC2c1ccc2c(c1)C(C)(C)CCC2(C)C` (stereo unspecified) returned an EC50 in test [4] of 0.01 µM.

Take `CC1(C)CCC(C)(C)c2cc(C3CCCc4oc(/C=C/C(=O)O)cc43)ccc21` (stereo unspecified) [(E)-3-[4-(5,5,8,8-Tetramethyl-5,6,7,8-tetrahydro-naphthalen-2-yl)-4,5,6,7-tetrahydro-benzofuran-2-yl]-acrylic acid]: the EC50 in test [5] is 0.004 µM; in test [4], 0.66 µM.

Regarding `CC1(C)CCC(C)(C)c2cc(C3CCCc4oc(/C=C/C(=O)O)nc43)ccc21` (stereo unspecified) [(E)-3-[4-(5,5,8,8-Tetramethyl-5,6,7,8-tetrahydro-naphthalen-2-yl)-4,5,6,7-tetrahydro-benzooxazol-2-yl]-acrylic acid], the EC50 is more than 10 µM in test [3] and 0.749 µM in test [4].

As to `COc1cc2c(cc1C1CCCc3oc(/C=C/C(=O)O)cc31)C(C)(C)CCC2(C)C` (stereo unspecified) [(E)-3-[4-(3-Methoxy-5,5,8,8-tetramethyl-5,6,7,8-tetrahydro-naphthalen-2-yl)-4,5,6,7-tetrahydro-benzofuran-2-yl]-acrylic acid], the EC50 in test [2] came out at 0.123 µM.

Source of the values: BindingDB's records for doi:10.1021/jm030565g (Glaxosmithkline, 2004).
